Measurements published in the EternaBench riboswitch data.

Tested on: MS2 coat protein
Assay: apparent Kd, MS2 coat protein; higher = weaker binding; RNA-MaP array; FMN 200 µM where present
In short: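 Binding was read on Illumina sequencing-chip clusters where stalled E. coli RNA polymerase had transcribed each design. A titration of SNAP-549-labelled MS2 coat protein began at 0.7 or 1.5 nM and doubled to 3 µM, once without ligand and once with constant ligand, in 100 mM Tris-HCl pH 7.5, 80 mM KCl, 4 mM MgCl2, BSA, DTT, yeast tRNA and Tween-20. The apparent Kd is the median of filtered per-cluster binding-curve fits, based on green signal normalised to red-channel RNA signal and control-cluster median Fmax.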

[1] = designed as: OFF switch for flavin mononucleotide, no ligand
[2] = ligand present: flavin mononucleotide, designed as: OFF switch for flavin mononucleotide
[3] = designed as: ON switch for flavin mononucleotide, no ligand
[4] = ligand present: flavin mononucleotide, designed as: ON switch for flavin mononucleotide

Row | Sequence | apparent Kd [1] [nM] | apparent Kd [2] [nM] | apparent Kd [3] [nM] | apparent Kd [4] [nM]
1 | GCCAGGAUGUAAGGAUAUGCUGAGGAAUACUCAGCAGAAGGUACAUGAGGAUCACCCAUGUAAUCCUAAUAAUAAUAACCUGGC | 11.1 | 16.6 |  | 
2 | UGGUACAUGGGAGGAUAUCAUGUAGAUACAUGAGGAUCACCCAUGUCGAUGGAGACAUCGGAGAUUGAGAAGGCCCAUGUACCU |  |  | 778 | 32.9
3 | UGAAAACAUGAGGAUCACCCAUGUCUAGGAGAUCGAGGAUAUGGGCCGGCACUAGGCGGGCCAGAAGGCGAAAAGU |  |  | 60.8 | 26.6
4 | UCUGUUUUGCGAGGAUAUCGACCAUUCCUCUUAACAUGAGGAUCACCCAUGUGCUAAUCCUACAACGAGAAGGCGCUCAUACUC | 250 | 348 |  | 
5 | AGUCUGAGAGGAUAUACAAGGGAAAAAAAAGUAAGAUCCCUACAUGAGGAUCACCCAUGUAGAAGGCUCUGACA | 98 | 43.8 |  | 
6 | ACAUGAUAUGUAGGAUAUCACAUUAAUUGUUUAAUAAUUGAAUUUAGGAUUUGAGAAGGACAUUUACAUGAGGAUCACCCAUGU | 16.9 | 12.7 |  | 
7 | AAUUUGCACGCAGGAUAUCGAUAUAAAAGCUGACGAGAAGGGCGGUACAUGAGGAUCACCCAUGUGAACGCCGGGUGGUCUCGU | 6.55 | 9.34 |  | 
8 | AAUAACAGAGGAUAUACUGUUUUAUGUGUUUGUUGUUUUGAACAUGAGGAUCACCCAUGUAGAAGGCUGAUUGA | 40.2 | 41.3 |  | 
9 | UCCUGACCGAGAGGUAGGAGUGGUAGAAGGCGACCGGUGCCAGAUGACAUGAGGAUCACCCAUGUCGAGGAUAUACCACAGAAU | 7.45 | 14.1 |  | 
10 | UUGAGGUAGGAGAAGGACAGAGGCGGAAACACAAACAUGAGGAUCACCCAUGUAGGAUAUCCUAACUAACGAGGAUACCUCAAG | 6.49 | 7.53 |  | 
11 | UUAUACUGAGAGAAGGUUCAAACUACAUAUUGCAUACAUGAGGAUCACCCAUGUUGGUGAAUAAGAAAGGAUAUUUUACUAUAU | 44 | 32.4 |  | 
12 | AAGGCGCUAGCAGGAUAUGUACAUGAGGAUCACCCAUGUAAAUCUGUAUCUGGUGAAGCGCAAGUAUAGAAGGGCUAACGCUGG | 4.71 | 6.2 |  | 
13 | AAUAACAGAGGAUAUACUGUUUUAUGUAUUUAUUAUUUUAAACAUGAGGAUCACCCAUGUAGAAGGCUGAGUAA | 24.6 | 23.4 |  | 
14 | AAAAGACAUGAGGAUCACCCAUGUGAAAACGUAGGAGGAUAUGUAUGGAAACCAUACUGUACAGAAGGCCUUUGUC |  |  | 28.1 | 29.7
15 | GAGAAGUCAGGAUAUGCAUGGCGGGACUUGCGUCGUGGCGUGCAGAAGGGACAUGAGGAUCACCCAUGUGGAGG | 169 | 243 |  | 
16 | UUAACAUGAGGAUCACCCAUGUAUAGGGAGUUAACAAUUGGACAGGAUAUUGAAGAUGUAGAUAGCAAGAAGGGUCGGUAGUCU |  |  | 38.9 | 35.8
17 | GGAUGACAAAGUCAUCCUAAACGAACAUGAGGAUCACCCAUGUAGGAUAUGCUUCUCAAAGAGAAGCAGAAGGACAUGUGCCUU | 35.1 | 276 |  | 
18 | CUCUUGUCAGGAUAUUAUGGACGAAGGCAGGGCCGCGUCAGUGAGAAGGGACAUGAGGAUCACCCAUGUAAAAU | 97.8 | 74.6 |  | 
19 | GUAGCAACAUGAGGAUCACCCAUGUAGGAUAUCGCUAUUGUAAUCAUGUUACAUGAUUACAAUAGCGAGAAGGACGUGAGCUAC | 8.43 | 11.4 |  | 
20 | AGAGACCUCACAGGAUAUGCUGGACUUUGUCCAGCAGAAGGGUGAAAACAUGAGGAUCACCCAUGUAUGGUCUCCAAAUUUAAU |  |  | 167 | 12.8
21 | AUGGCUAAUGAGAAGGUGUAUAUAAAUUAUAUACAAGGAUAUCGGUCAAGCAUGAAAACAUGAGGAUCACCCAUGUAAAGCCAU |  |  | 9.37 | 7.57
22 | GUUACACAUGAGGAUCACCCAUGUAAGGAUAUGCUGCGGUCGCGCUGACGUGACUGCAGCAGAAGGUACAAUUG | 84.7 | 88.6 |  | 
23 | AUCAGCUCGUGAGGAUAUGCGUCACUGCGUCAGCAGUGUGGUAAGAUCACAUGAGGAUCACCCAUGUAGAAGGCACGAGCUGAU | 34 | 455 |  | 
24 | CUCAUGUGAGGAUAUGUACAGAAAAAAAUGGGUGAAACUGUACAGAAGGCACAUGAGGAUCACCCAUGUGCCUU | 24.3 | 12.2 |  | 
25 | AUGAAAGUAACGCAGGAUAUCCAGGAUACAACAUGAGGAUCACCCAUGUACAUACGAACGUAUAAGGAGAAGGGUGGAUGAUCUUC |  |  | 173 | 342
26 | CCGAUAAUGUAGGAUAUCGUAUCGGAAACGAUACGAGAAGGGCAAACAUGAGGAUCACCCAUGUUCCUUAACGG | 17.4 | 18.5 |  | 
27 | CCGAUGUUAGGAUAUACUGCCCGUGGGAUAAACGCCGGGUAGUAGAAGGAACAUGAGGAUCACCCAUGUGACAC | 39.6 | 220 |  | 
28 | GGAUAGGACAGAGGAUAUACGUGCUAGAGAUACUCGCAAAAUUUCCUCACAUGAGGAUCACCCAUGUAGAAGGCUGUCCUAUCG | 93 | 436 |  | 

Row | Sequence | apparent Kd [1] [nM] | apparent Kd [2] [nM] | apparent Kd [3] [nM] | apparent Kd [4] [nM]
29 | CUAUUAUGUGUAGGAUAUGCAUAUUAUUAUUAUGCAGAAGGACAUGAGGAUCACCCAUGUAUAUUAUUAUUAUAUAUUAUAUAU | 10.7 | 11.6 |  | 
30 | AGGUAAGACUUAAUUGUGCUGGUGAGAAGGCUACUGGUUGUGGUCUACAUGAGGAUCACCCAUGUUGAGGAUAUCAUCGGUAUC | 606 | 72.7 |  | 
31 | GCGCUACAUGAGGAUCACCCAUGUGCGAACGCACGAGGAUAUGCAUGGGCUAAUGCUGGUGCAGAAGGCGUGGCGC |  |  | 31.8 | 22.6
32 | UACGAUGUACAUGAGGAUCACCCAUGUCAUAUGCCCGUGACACAGGAUAUCCAGGAUAGGCCAAAGGAGAAGGGUGAUCCGCGG |  |  | 66.9 | 139
33 | UGAUCGGAGACAGGAUAUGUGACUGCAUAGUGCACAGAAGGGUCUACAUGAGGAUCACCCAUGUCACCGAACAUCAAACAACAA |  |  | 433 | 41.9
34 | CUGGGCGGAGGAUAUGCGGGUUGGGCAUAAGUUCGGCUGGGACAUGAGGAUCACCCAUGUAGAAGGUUGUUCGG | 40.3 | 40 |  | 
35 | GUCAGCUCGUGAGGAUAUACAUGUGCUGGAAACAGCACUAUUGAGUUCACAUGAGGAUCACCCAUGUAGAAGGCACGAGCUGAU | 15.8 | 28 |  | 
36 | GUAUGAGCGAUAGGAUAUACUGAGAUUGAAUGGGUAGAAGGAUCUCUUGUGGGAAAGACAUGAGGAUCACCCAUGUCACGGGCC |  |  | 122 | 130
37 | UGGACCGAGCUAUCGGUUGACUCGAAGGAUAUGACAUGAGGAUCACCCAUGUGGGAUCUAAAUUGUCAGAAGGUUGGUUCUGGG | 367 | 140 |  | 
38 | ACUGCAUAGGCAGGAUAUGCAAAAGCAGAUGCAAAGCAUUUGAAUAACACAUGAGGAUCACCCAUGUAGAAGGGCCUGUGCAGU | 20.1 | 20.2 |  | 
39 | UCCGAAUCGUAGAAGGGUGACAUGAGGAUCACCCAUGUGCAGCAGCCGUGAACGGCCAUGCUGCCACAGGAUAUACGAUGGAGU |  |  | 41.1 | 56.2
40 | UUCGUGCAGCUUUGCUGUACGAGUACAUGAGGAUCACCCAUGUAGGAUAUGGUACGCUUUGCGUGCUAGAAGGAUAUGUGUAGC | 33 | 37 |  | 
41 | CGUGUUAGAGGAGGAUAUAGCGCAAGAAGGUCGCUAGAAGGCCUUGACAUGAGGAUCACCCAUGUGAUCGGCUCUCUGGGUAAG | 211 | 141 |  | 
42 | ACCUAGUCAGGAUAUGUACGGACCGGAAGCGGAUCGGAGGAGCAGAAGGGACAUGAGGAUCACCCAUGUUUGUU | 25.3 | 28 |  | 
43 | AGUUGCAAACACAACAUGAGGAUCACCCAUGUACUCUCGUGUAAGGAUAUACAUUCGUAUGGAAAGUAGAAGGUACUAAUUAUG |  |  | 27.3 | 32.1
44 | AAAUAAACUAGCAUAAUAUCCUCACAUGAGGAUCACCCAUGUCAGGAUAUUUGUCCUAAAAGGACAGAGAAGGGACGUGCUAGA | 5.07 | 6.27 |  | 
45 | AAUUAUUAUCGAGGAUAUCGUAUUGAAAUAAUAUGAGAAGGCGGGAUAAACAUGAGGAUCACCCAUGUGAGCCUGAUGCUUGUG | 19.2 | 35.4 |  | 
46 | GACUUGCUGUCAGGAUAUAACCGUCCUACACGGUUAGAAGGGACAUGAGGAUCACCCAUGUGCCAGAGCGCACGAAUUUUUUAC | 10.8 | 50.9 |  | 
47 | AGAUGGCGAGGAUAUACAUGAGGAUCACCCAUGUGAAGAUAAAGAGUGAGGAAGAAAAGUAGAAGGCGCUGUCA | 123 | 506 |  | 
48 | ACGCGAUGGGAGAAGGUACUUUAAGAAUUUUACACAUGAGGAUCACCCAUGUAAGGAUAUCCCAUCGUUAAAUAUUAUACAGCA | 6.56 | 5.77 |  | 
49 | UCGUGAAGGACAGGAUAUGGACAUGAGGAUCACCCAUGUACAUGGGAAUAUAUACUGAAUUUGUACUAGAAGGGUUACAUAAAU | 26.1 | 20.1 |  | 
50 | AGCACGUCAGGAUAUCUGAUGUCUAACUUCGGUUAGACAUCAGAGAAGGGACAUGAGGAUCACCCAUGUGCAAA | 60.6 | 77.9 |  | 
51 | UUGGACGUCGUAGGAUAUGUAGGAUAUUCCUACAUGAGGAUCACCCAUGUUGACAUGGAAGAAGGGCAGAAGGACGAUGUCCAU |  |  | 548 | 8.38
52 | GGGAGGUCAGGAUAUGCAUGGCGGGACUUGCGUCGUGGCGUGCAGAAGGGACAUGAGGAUCACCCAUGUGGAGA | 127 | 252 |  | 
53 | GAAUGGGAGUAGAAGGUACGUUAUUAGUUAAGGUAAGGAUAUACUAUAAUACAGACGACAUAUAAACAUGAGGAUCACCCAUGU |  |  | 10.3 | 6.55
54 | GCGUACAUAUCAGGAUAUCAUUGUAUUGUUUAACUCAGUGUAUACAUGAGGAUCACCCAUGUUCUUGAGAAGGGAUUACUACGC | 14.1 | 15.4 |  | 
55 | GUUGUGUAUGUAGGAUAUGCGAAGCAAAGCUUCGCAGAAGGACAUGAGGAUCACCCAUGUAUUGCAGCCUGCAAACAGGCUGCU | 40.2 | 170 |  | 
